Data: ChEMBL document CHEMBL4359883, “4(1H)-quinolone derivatives overcome acquired resistance to anti-microtubule agents by targeting the colchicine site of β-tubulin” (Eur J Med Chem, 2019)
One block for each compound: values may come before it. Active and inactive are the calls of the source. The rule behind the calls is not given here.

Experiments:
NCI-H1975 [1] = assay: Antitumour activity against human NCI-H1975 cells xenografted in Balb/c mouse assessed as tumour size at 4 mg/kg, ip administered three times per week and measured on day 21 (reference value: 2153 +/- 126.3 mm3); assay type: functional
Method in brief: (§1)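 H1975 tumours grown in the right flank of 6-week-old BALB/c nude mice. DMSO vehicle or 4 or 8 mg/kg compound in DMSO given ip three times weekly. Tumour volume calculated as 0.5W²L before each dose and compared on day 21.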

NCI-H1975 [2] = assay: Antitumour activity against human NCI-H1975 cells xenografted in Balb/c mouse assessed as tumour size at 8 mg/kg, ip administered three times per week and measured on day 21 (reference value: 2153 +/- 126.3 mm3); assay type: functional; method in brief: as §1
[3] = target: ATP-dependent translocase ABCB1 (Homo sapiens, UniProt P08183); assay: Inhibition of P-gp efflux in human KBtax cells at 30 to 120 nM after 1 hr by flow cytometry; assay type: cell-based
Method in brief: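 KBtax cells (2.5×10^5 per test) loaded with rhodamine in cold medium on ice for 1 h. Then resuspended in 37 °C medium with compound and held 1 h at 37 °C for efflux. Retained fluorescence measured by flow cytometry; verapamil used as P-gp inhibitor reference.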

Homo sapiens [4] = species: Homo sapiens; assay: Induction of morphological changes in human KBtax cells assessed as disruption of mitotic spindle arrangement at 30 nM after 6 hrs by DAPI staining based confocal microscopic analysis; assay type: functional, cell-based
Method in brief: (§2)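 Cells exposed for 6 h, fixed in 3.7% paraformaldehyde, permeabilized with 0.1% Triton X-100. Stained with anti-α-tubulin (1:1000) overnight at 4 °C, FITC secondary 1 h at 37 °C, nuclei counterstained with DAPI. Imaged by confocal laser scanning microscopy.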

Homo sapiens [5] = species: Homo sapiens; assay: Effect on p-gp expression in human KBtax cells at 30 to 60 nM after 24 hrs by immunoblotting analysis; assay type: functional, cell-based
CL1-0 [6] = assay: Cell cycle arrest in human CL1-0 cells assessed as increase in cell population at sub-G1 phase after 24 hrs by propidium iodide-staining based flow cytometry; assay type: functional
Method in brief: (§3)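 Cells treated for 24 h, then trypsinized and fixed overnight in ice-cold 70% ethanol. Stained for 30 min with propidium iodide (10 µg/mL) plus RNase (20 µg/mL), and DNA content measured by flow cytometry. Mean ± SD.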

CL1-0 [7] = assay: Cell cycle arrest in human CL1-0 cells assessed as increase in cell population at G2/M phase after 24 hrs by propidium iodide-staining based flow cytometry; assay type: functional; method in brief: as §3
NCI-H1975 [8] = assay: Cell cycle arrest in human NCI-H1975 cells assessed as increase in cell population at sub-G1 phase after 24 hrs by propidium iodide-staining based flow cytometry; assay type: functional; method in brief: as §3
NCI-H1975 [9] = assay: Induction of apoptosis in human NCI-H1975 cells assessed as caspase 8 activation at 40 to 80 nM after 24 hrs by immunoblotting analysis; assay type: functional, cell-based
NCI-H1975 [10] = assay: Induction of morphological changes in human NCI-H1975 cells assessed as disruption of mitotic spindle arrangement at 40 nM after 6 hrs by DAPI staining based DAPI staining based confocal microscopic analysis; assay type: functional, cell-based; method in brief: as §2
NCI-H1975 [11] = assay: Induction of apoptosis in human NCI-H1975 cells assessed as PARP cleavage at 40 nM by immunoblotting analysis; assay type: functional, cell-based; details: TDE = time-dependent effect
CL1-0 [12] = assay: Induction of apoptosis in human CL1-0 cells assessed as cleaved caspase 9 after 24 hrs by immunoblotting analysis; assay type: functional, cell-based
Tubulin (Sus scrofa) = Tubulin (Sus scrofa) (UniProt P02554+P02550); assay: Inhibition of porcine tubulin polymerization assessed as inhibition of formation of microtubule asters in centrosome after 8 mins immunofluorescence assay; assay type: protein assay
Method in brief: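 Purified centrosomes incubated with compound, then with porcine tubulin in 80 mM PIPES, 1 mM MgCl2, 1 mM EGTA, 1 mM GTP, pH 6.8 for 8 min at 37 °C. Asters fixed in 1% glutaraldehyde and stained for α-tubulin. Fiber length measured on 20 asters per group; mean ± SD.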

[13] = target: Tubulin beta (Homo sapiens) (UniProt P68371+Q9H4B7+Q13509+P04350+Q3ZCM7+P07437+Q13885+Q9BVA1+Q9BUF5+A6NNZ2); assay: Binding affinity to beta tubulin in human NCI-H1975 cells incubated for overnight by immunoblotting based pull down assay; assay type: cell-based
Method in brief: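 H1975 lysate in RIPA buffer with protease inhibitors incubated overnight at 4 °C with compound-conjugated magnetic beads or control beads. Beads washed five times with PBS, and bound proteins detected by SDS-PAGE immunoblotting with ECL.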

NCI-H1975 [14] = assay: Induction of apoptosis in human NCI-H1975 cells assessed as cleaved caspase 9 after 24 hrs by immunoblotting analysis; assay type: functional, cell-based
NCI-H1975 [15] = assay: Antiproliferative activity against human NCI-H1975 cells assessed as reduction in colony formation after 14 days by crystal violet staining based assay; assay type: functional, cell-based
Method in brief: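 Seeded at 1000 cells/well, cultured overnight, then treated with 12.5–200 nM for 14 days. Colonies fixed in 3.7% paraformaldehyde, stained with 0.04% crystal violet and dissolved in DMSO, then absorbance read at 590 nm. Mean ± SD.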

NCI-H1975 [16] = assay: Antitumour activity against human NCI-H1975 cells xenografted in Balb/c mouse assessed as reduction in tumour size at 4 mg/kg, ip administered 3 times per week and measured on day 25 (reference value: 1749 +/- 234.5 mm3); assay type: functional
[17] = Cytotoxicity against human NHFB cells assessed as reduction in cell viability after 72 hrs by MTS assay; assay type: cell-based
Method in brief: (§4)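 Cells plated at 2000 per well, cultured overnight, then exposed to a range of compound concentrations for 72 h. MTS reagent added, 1–4 h at 37 °C, absorbance read at 490 nm. Mean of three determinations.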

SK-OV-3 = assay: Antiproliferative activity against human SKOV3 cells assessed as reduction in cell viability after 72 hrs by MTS assay; assay type: functional, cell-based; details: SK-OV-3, 72 h
Method in brief: (§5)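 Cells plated at 2000/well, cultured overnight, then exposed to a range of compound concentrations for 72 h. MTS reagent added for 1–4 h at 37 °C and absorbance read at 490 nm. Cultured in RPMI 1640 or DMEM with 10% heat-inactivated FBS under 5% CO2. Data are the mean of three determinations.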

NCI-H1975 [18] = assay: Induction of mitotic arrest in human NCI-H1975 cells assessed as increase in cyclin B1 expression at 40 to 80 nM after 24 hrs by immunoblotting analysis; assay type: functional, cell-based
Tubulin (Homo sapiens) = Tubulin (Homo sapiens) (UniProt P68371+Q9H4B7+P0DPH7+P68366+Q13509+Q71U36+P04350+Q3ZCM7+P07437+P68363+Q9BQE3+Q6PEY2+Q13885+Q9BVA1+Q9BUF5); assay: Induction of microtubule depolymerization in human CL1-0 cells at 20 nM after 6 hrs by DAPI staining based DAPI staining based confocal microscopic analysis; assay type: cell-based; method in brief: as §2
CL1-0 [19] = assay: Induction of apoptosis in human CL1-0 cells assessed as bax protein expression after 24 hrs by immunoblotting analysis; assay type: functional, cell-based
A549 = assay: Antiproliferative activity against human A549 cells assessed as reduction in cell viability after 72 hrs by MTS assay; assay type: functional, cell-based; details: A549, 72 h; method in brief: as §5
[20] = Cytotoxicity against human bronchial epithelial cells assessed as reduction in cell viability after 72 hrs by MTS assay; assay type: cell-based; method in brief: as §4

Chain of Tubulin (Sus scrofa) (P02550 whole entry, looked up): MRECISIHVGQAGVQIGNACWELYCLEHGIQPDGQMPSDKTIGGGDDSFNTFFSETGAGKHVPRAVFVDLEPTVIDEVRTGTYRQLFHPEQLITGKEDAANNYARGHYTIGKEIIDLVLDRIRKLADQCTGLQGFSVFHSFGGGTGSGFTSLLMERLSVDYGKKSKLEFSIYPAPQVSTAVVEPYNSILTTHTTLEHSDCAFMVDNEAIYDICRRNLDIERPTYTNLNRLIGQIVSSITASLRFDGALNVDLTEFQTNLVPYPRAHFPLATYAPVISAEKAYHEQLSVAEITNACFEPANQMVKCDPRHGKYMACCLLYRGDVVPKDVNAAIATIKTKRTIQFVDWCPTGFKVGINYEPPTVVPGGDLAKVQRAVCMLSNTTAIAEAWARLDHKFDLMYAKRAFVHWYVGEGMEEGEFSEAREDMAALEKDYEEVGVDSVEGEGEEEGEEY
Chain of Tubulin (Sus scrofa) (P02554 whole entry, looked up): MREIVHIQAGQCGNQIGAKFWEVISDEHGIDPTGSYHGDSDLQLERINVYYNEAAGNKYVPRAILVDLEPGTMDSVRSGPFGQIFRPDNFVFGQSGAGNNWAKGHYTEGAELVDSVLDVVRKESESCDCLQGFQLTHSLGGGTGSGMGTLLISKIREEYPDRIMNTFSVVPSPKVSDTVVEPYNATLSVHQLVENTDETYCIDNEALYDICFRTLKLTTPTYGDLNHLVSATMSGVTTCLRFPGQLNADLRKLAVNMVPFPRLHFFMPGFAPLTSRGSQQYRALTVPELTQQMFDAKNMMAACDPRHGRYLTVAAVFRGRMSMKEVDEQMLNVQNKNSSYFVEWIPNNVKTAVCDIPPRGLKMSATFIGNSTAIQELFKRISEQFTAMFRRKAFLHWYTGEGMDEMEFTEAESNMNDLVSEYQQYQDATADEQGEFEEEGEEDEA
Chain of ATP-dependent translocase ABCB1 (P08183 whole entry): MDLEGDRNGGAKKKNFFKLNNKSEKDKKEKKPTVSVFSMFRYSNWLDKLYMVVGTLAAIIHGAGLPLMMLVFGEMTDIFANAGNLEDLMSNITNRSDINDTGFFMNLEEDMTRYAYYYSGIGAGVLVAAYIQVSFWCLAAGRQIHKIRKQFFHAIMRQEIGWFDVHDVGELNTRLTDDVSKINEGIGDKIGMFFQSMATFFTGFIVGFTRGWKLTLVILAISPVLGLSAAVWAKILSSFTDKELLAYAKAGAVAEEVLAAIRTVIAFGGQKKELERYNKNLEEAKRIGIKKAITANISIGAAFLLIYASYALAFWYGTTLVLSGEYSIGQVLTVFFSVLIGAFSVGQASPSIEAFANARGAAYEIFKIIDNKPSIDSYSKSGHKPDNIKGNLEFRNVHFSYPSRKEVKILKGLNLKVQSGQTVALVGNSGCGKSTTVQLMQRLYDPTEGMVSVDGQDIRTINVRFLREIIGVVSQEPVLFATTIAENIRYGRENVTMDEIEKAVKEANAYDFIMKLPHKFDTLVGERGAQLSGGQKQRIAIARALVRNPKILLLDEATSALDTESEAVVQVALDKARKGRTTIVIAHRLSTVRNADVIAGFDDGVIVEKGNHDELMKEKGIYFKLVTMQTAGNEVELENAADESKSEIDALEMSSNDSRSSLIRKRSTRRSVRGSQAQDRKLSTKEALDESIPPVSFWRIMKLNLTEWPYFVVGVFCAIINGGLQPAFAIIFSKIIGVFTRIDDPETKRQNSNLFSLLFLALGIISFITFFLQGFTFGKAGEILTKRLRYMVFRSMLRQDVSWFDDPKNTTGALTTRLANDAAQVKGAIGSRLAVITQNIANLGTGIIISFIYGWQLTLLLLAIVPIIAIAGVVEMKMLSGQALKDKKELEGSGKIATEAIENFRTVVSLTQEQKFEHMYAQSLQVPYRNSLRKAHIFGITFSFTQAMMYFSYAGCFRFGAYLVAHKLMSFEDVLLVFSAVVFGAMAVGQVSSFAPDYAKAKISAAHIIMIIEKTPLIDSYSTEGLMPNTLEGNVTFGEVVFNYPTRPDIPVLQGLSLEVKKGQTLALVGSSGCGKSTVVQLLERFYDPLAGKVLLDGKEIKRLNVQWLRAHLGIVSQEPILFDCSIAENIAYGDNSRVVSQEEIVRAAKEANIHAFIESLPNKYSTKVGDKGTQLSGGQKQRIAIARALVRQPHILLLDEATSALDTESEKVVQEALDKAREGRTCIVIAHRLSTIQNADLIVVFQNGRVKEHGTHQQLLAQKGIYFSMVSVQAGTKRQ

inhibition (INH) [3]: Not Active
SMILES: CCOC(=O)c1ccc2[nH]c(-c3cccc(F)c3)cc(=O)c2c1
Activity (NCI-H1975 [1]): 1333 mm3
Activity (NCI-H1975 [2]): 972.5 mm3
Activity (Homo sapiens [4]): Active
Activity (Homo sapiens [5]): inactive

inhibition (Tubulin (Sus scrofa)): Active
Activity [13]: Active
IC50 (SK-OV-3): 50 nM
Activity (Tubulin (Homo sapiens)): Active
IC50 (A549): 20 nM
SMILES: CCOC(=O)c1ccc2nc(-c3ccccc3)cc(O)c2c1
Activity (CL1-0 [6]): Dose-dependent effect
Activity (CL1-0 [7]): Dose-dependent effect
Activity (NCI-H1975 [8]): Dose-dependent effect
Activity (NCI-H1975 [9]): inactive
Activity (NCI-H1975 [10]): Active
Activity (NCI-H1975 [11]): Tde
Activity (CL1-0 [12]): Dose-dependent effect
Activity (NCI-H1975 [14]): Dose-dependent effect
Activity (NCI-H1975 [15]): Active
Activity (NCI-H1975 [16]): 871.3 mm3
IC50 [17]: > 10000 nM
Activity (NCI-H1975 [18]): Active
Activity (CL1-0 [19]): Dose-dependent effect
IC50 [20]: > 10000 nM
